{"source": "ChEMBL document CHEMBL3102838", "about": "“Synthesis of RCAI-172 (C6 epimer of RCAI-147) and its biological activity” (2014)", "key": {"Mus musculus [1]": {"system": "Mus musculus", "test": "Immunostimulatory activity in C57BL/6 mouse autoimmune encephalomyelitis model assessed as IL-4 secretion inoculated with compound-treated GM-CSF-induced dendritic cells administered on day 3 and 5 relative to KRN7000", "assay_type": "functional"}, "Mus musculus [2]": {"system": "Mus musculus", "test": "Immunomodulatory activity in mouse assessed as reduction of IL-4 secretion at 10 ug/mL, iv relative to KRN7000", "assay_type": "functional", "set-up": "scale not given: the % may be the effect or the level left", "method_in_brief": "(§1)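 Female-unspecified mice given glycolipid via tail vein: DMSO stock (1.0 mg/mL) diluted to 10 μg/mL in Dulbecco's PBS just before use; 200 μL injected (2 μg/mouse). Retro-orbital blood drawn into heparinized capillaries at set time points and plasma prepared. Plasma IFN-γ and IL-4 quantified by cytometric bead array. Means ±SD, three mice.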"}, "Mus musculus [3]": {"system": "Mus musculus", "test": "Immunostimulatory activity in C57BL/6 mouse autoimmune encephalomyelitis model assessed as decrease in IFNgamma secretion inoculated with compound-treated GM-CSF-induced dendritic cells administered on day 3 and 5 relative to KRN7000", "assay_type": "functional", "set-up": "scale not given: the % may be the effect or the level left"}, "Mus musculus [4]": {"system": "Mus musculus", "test": "Immunomodulatory activity in mouse assessed as reduction of IFNgamma secretion at 10 ug/mL, iv relative to KRN7000", "assay_type": "functional", "set-up": "scale not given: the % may be the effect or the level left", "method_in_brief": "as §1"}, "Mus musculus [5]": {"organism": "Mus musculus", "test": "Ratio for reduction of IL-4 secretion in mouse to reduction of IFNgamma secretion in mouse", "assay_type": "functional"}, "Mus musculus [6]": {"system": "Mus musculus", "test": "Immunomodulatory activity in mouse assessed as reduction of IL-4 secretion at 10 ug/mL, iv relative to RCAI-147", "assay_type": "functional", "set-up": "scale not given: the % may be the effect or the level left"}, "Mus musculus [7]": {"system": "Mus musculus", "test": "Immunostimulatory activity in C57BL/6 mouse autoimmune encephalomyelitis model inoculated with compound-treated GM-CSF-induced dendritic cells administered on day 3 and 5", "assay_type": "functional, organism-based", "method_in_brief": "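EAE in female C57BL/6 mice was induced on day 1 by subcutaneous MOG35-55/CFA emulsion at two lower-back sites, with an additional adjuvant given intraperitoneally on days 1 and 3. Bone-marrow GM-DC were raised with GM-CSF (10 ng/mL, 5 days), CD11c-enriched, then pulsed with glycolipid (100 ng/mL; 5×10^6 cells/mL, 24 h). Mice were scored daily to day 30 on a 0–5 scale in 0.5 steps.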"}, "Mus musculus [8]": {"system": "Mus musculus", "test": "Immunomodulatory activity in mouse assessed as IFNgamma secretion at 10 ug/mL, iv relative to KRN7000", "assay_type": "functional", "method_in_brief": "as §1"}, "Mus musculus [9]": {"system": "Mus musculus", "test": "Immunomodulatory activity in mouse assessed as increase in IL-4 secretion at 10 ug/mL, iv relative to KRN7000", "assay_type": "functional", "method_in_brief": "as §1"}, "Mus musculus [10]": {"system": "Mus musculus", "test": "Immunomodulatory activity in mouse assessed as IL-4 secretion at 10 ug/mL, iv relative to KRN7000", "assay_type": "functional", "method_in_brief": "as §1"}}, "note": "The source made the active and inactive calls. No cut-off for these calls is given here."}
{"smiles": "CCCCCCCCCCCCCCCCCCCCCCC[C@@H](O)[C@@H](O)C(=O)N[C@@H](CO[C@H]1O[C@H](CO)[C@H](O)[C@H](O)[C@H]1O)[C@H](O)[C@H](O)[C@@H](O)[C@@H](O)CCCCCCCCCCCC", "values": [{"measurement": "Activity", "setting": "Mus musculus [1]", "value": ">60", "unit": "%"}, {"measurement": "Activity", "setting": "Mus musculus [2]", "value": 70, "unit": "%"}, {"measurement": "Activity", "setting": "Mus musculus [3]", "value": "<5", "unit": "%"}, {"measurement": "Activity", "setting": "Mus musculus [4]", "value": 5, "unit": "%"}, {"measurement": "Ratio", "setting": "Mus musculus [5]", "value": 14}]}
{"smiles": "CCCCCCCCCCCCCCCCCCCCCCC[C@@H](O)[C@@H](O)C(=O)N[C@@H](CO[C@H]1O[C@H](CO)[C@H](O)[C@H](O)[C@H]1O)[C@H](O)[C@H](O)[C@@H](O)[C@H](O)CCCCCCCCCCCC", "values": [{"measurement": "Activity", "setting": "Mus musculus [6]", "value": 61, "unit": "%"}, {"measurement": "Activity", "setting": "Mus musculus [2]", "value": 35.3, "unit": "%"}, {"measurement": "Activity", "setting": "Mus musculus [7]", "value": "inactive"}, {"measurement": "Activity", "setting": "Mus musculus [4]", "value": 4.1, "unit": "%"}, {"measurement": "Ratio", "setting": "Mus musculus [5]", "value": 8.6}]}
{"smiles": "CCCCCCCCCCCCCCCCCCCCCCC[C@@H](O)[C@@H](O)C(=O)N[C@@H](CO[C@H]1O[C@H](CO)[C@H](O)[C@H](O)[C@H]1O)[C@H](O)[C@H](O)CCCCCCCCCCCCCC", "values": [{"measurement": "Activity", "setting": "Mus musculus [8]", "value": 41, "unit": "%"}, {"measurement": "Activity", "setting": "Mus musculus [9]", "value": 138, "unit": "%"}, {"measurement": "Ratio", "setting": "Mus musculus [5]", "value": 3.4}]}
{"smiles": "CCCCCCCCCCCCCCCCCCCCCC[C@@H](O)[C@@H](O)[C@@H](O)C(=O)N[C@@H](CO[C@H]1O[C@H](CO)[C@H](O)[C@H](O)[C@H]1O)[C@H](O)[C@H](O)CCCCCCCCCCCCCC", "values": [{"measurement": "Activity", "setting": "Mus musculus [1]", "value": ">60", "unit": "%"}, {"measurement": "Activity", "setting": "Mus musculus [3]", "value": "<5", "unit": "%"}]}
{"smiles": "CCCCCCCCCCCCCCCCCCCCCCCCCC(=O)N[C@@H](CO[C@H]1O[C@H](CO)[C@H](O)[C@H](O)[C@H]1O)[C@H](O)CC[C@@H](O)CCCCCCCCCCCC", "values": [{"measurement": "Activity", "setting": "Mus musculus [8]", "value": 160, "unit": "%"}, {"measurement": "Activity", "setting": "Mus musculus [10]", "value": 75, "unit": "%"}]}
{"smiles": "CCCCCCCCCCCCCCCCCCCCCCCCCC(=O)N[C@@H](CO[C@H]1O[C@H](CO)[C@H](O)[C@H](O)[C@H]1O)[C@H](O)CC[C@H](O)CCCCCCCCCCCC", "values": [{"measurement": "Activity", "setting": "Mus musculus [8]", "value": 64, "unit": "%"}, {"measurement": "Activity", "setting": "Mus musculus [10]", "value": 19, "unit": "%"}]}
